Bioassay records from PubChem.
In the library only some 1.9% were active in any assay of this set; here they are far more common.
XiGFP reactiv = activators of inactive X chromosome reactivation, primary screen, imaging, XiGFP fibroblasts, GFP high-content imaging, set 2; XiGFP mouse fibroblasts, % GFP-positive cells imaging, 3 d; cells co-treated with 5-aza-dC sensitizer; scaled so ellipticine positive control = 100%; activation, % at 7.58 µM; actives 0.055% (n = 360,000);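 active = mean normalized replicate activation at least 10% and every replicate at or above 10%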;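 note: 0% = median of on-plate neutral control wells and 100% = ellipticine 6 µM median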
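Assay system: SV40-immortalized XiGFP fibroblast cells, line 68-5-11; buffer or medium: DMEM plus 5-aza-dC sensitizer; compound: one concentration, pinned; timing: compounds 3 days, fix/stain 15 min at room temperature; benchmarks: positive control ellipticine, 6 µM final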
NadD block = inhibitors of S. aureus NadD, primary screen, biochemical, colorimetric, uHTS; AID 602399, 2012; inhibition, % at 20 µM; actives 0.78% (n = 360,000); purified NadD enzyme, colorimetric absorbance read-out; Nicotinate-nucleotide adenylyltransferase NadD (Staphylococcus aureus N315); in the data active = inhibition above about 26%
Rin1-Abl PPI inh = inhibitors of Rin1-Abl protein binding, primary screen, biochemical, TR-FRET; Tyrosine-protein kinase ABL1 (Homo sapiens) + Ras and Rab interactor 1 (Homo sapiens), …; inhibition, % at 7.35 µM; actives 0.4% (n = 360,000); AID 588664, 2011; in the data active = inhibition above about 5%, passing the limit was not always enough
ABHD5-PLIN5 inh = ABHD5-PLIN5 interaction inhibitors, primary screen, cell lysate, split luciferase complementation, luminescence; Split G. princeps luciferase complementation, 4 h; inhibition, % at 4 µM; AID 602281, 2012; actives 0.78% (n = 360,000);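 active = inhibition above the mean inhibition across every tested compound plus 3 SD, cut at about 22% in these data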;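 note: 0% = DMSO only wells and the 100% control is not disclosed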
Target sequence (Q00G26 whole entry, looked up): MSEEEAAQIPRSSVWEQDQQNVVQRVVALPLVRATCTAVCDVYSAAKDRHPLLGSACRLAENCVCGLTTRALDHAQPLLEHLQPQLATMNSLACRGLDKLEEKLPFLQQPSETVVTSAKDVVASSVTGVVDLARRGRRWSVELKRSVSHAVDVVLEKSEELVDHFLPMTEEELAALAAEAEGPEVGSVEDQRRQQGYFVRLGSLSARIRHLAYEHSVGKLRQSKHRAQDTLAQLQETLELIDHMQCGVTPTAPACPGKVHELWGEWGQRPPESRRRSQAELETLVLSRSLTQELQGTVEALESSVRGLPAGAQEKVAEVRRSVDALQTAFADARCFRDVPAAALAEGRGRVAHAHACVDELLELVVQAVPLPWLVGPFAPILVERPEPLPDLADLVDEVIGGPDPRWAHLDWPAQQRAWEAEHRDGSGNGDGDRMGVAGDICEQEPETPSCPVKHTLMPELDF
Target sequence (Q8WTS1 whole entry, looked up): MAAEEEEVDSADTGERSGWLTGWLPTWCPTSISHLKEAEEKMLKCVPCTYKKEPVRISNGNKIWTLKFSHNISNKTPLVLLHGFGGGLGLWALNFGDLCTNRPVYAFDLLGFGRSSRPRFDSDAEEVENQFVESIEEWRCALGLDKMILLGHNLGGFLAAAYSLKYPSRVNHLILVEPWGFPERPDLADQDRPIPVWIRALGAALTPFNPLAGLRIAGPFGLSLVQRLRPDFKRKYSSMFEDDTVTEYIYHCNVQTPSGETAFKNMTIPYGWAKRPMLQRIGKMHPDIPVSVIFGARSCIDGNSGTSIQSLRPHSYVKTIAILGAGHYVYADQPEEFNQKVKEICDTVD
Rpn11 inh = Rpn11 (PSMD14) deubiquitinase inhibitors, primary screen, biochemical, fluorescence polarization, uHTS. inhibition, % at 20 µM. AID 588493, 2011. actives 0.59% (n = 360,000). 26S proteasome non-ATPase regulatory subunit 14 (Homo sapiens), O00487. human 26S proteasome, Ub4-pepOG fluorescence polarization; 20S core pre-blocked with epoxomicin;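 active = inhibition at 20 µM, scaled to each plate's controls, above about 33%, limit read from the data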
ABHD5-PLIN5 conf = ABHD5-PLIN5 interaction inhibitors, confirmation, biochemical, luminescence | inhibition, % at 4 µM | actives 67% (n = 2,200) | shares compounds with ABHD5-PLIN5 inh; in the data active = inhibition above about 23%;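 note: 0% = DMSO vehicle wells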
HNF4 counter = HNF4 dimerization inhibitors, counter-screen for ABHD5-PLIN5 interaction inhibitor project, biochemical, split-luciferase complementation, luminescence; shares compounds with ABHD5-PLIN5 inh; inhibition, % at 4 µM; actives 77% (n = 2,200);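 active = mean inhibition across replicate wells exceeding the computed hit threshold, cut at about 13% in these data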;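 note: light from luciferase halves that rejoin when HNF4 fusion proteins dimerize; 0% = DMSO only wells and the 100% control is not given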
* = called active by the depositor; . = not tested or not shown.

SMILES	XiGFP reactiv	NadD block	Rin1-Abl PPI inh	ABHD5-PLIN5 inh	Rpn11 inh	ABHD5-PLIN5 conf	HNF4 counter
CCNC(=O)[C@@H]1[C@@H](CO)[C@@H]2Cn3c(ccc(-c4ccccc4)c3=O)[C@H]1N2C(=O)CC1CC1	0	.	.	.	.	.	.
CC(=O)C(=Cc1ccc(-c2ccccc2)cc1)C(=O)c1ccccc1	0	1	.	95*	.	98*	96*
Cc1cc(C)nc(S/C=C/C(=O)c2ccccc2F)n1	0	-10	1	48*	8	96*	100*
CCOC(=O)C1CCCN(C(=O)c2cc(Nc3ccc(OC)c(OC)c3)nc3ccccc23)C1 (stereo unspecified)	.	6	-2	29*	0	45*	2
CN(C)CC(=O)N1CC2(C1)[C@H](c1ccccc1)[C@H](CO)N2Cc1ccccc1F	0	.	.	.	.	.	.
CN(C)c1ccc(/C=C2\CCCCC2=O)cc1	0	-4	-2	-3	9	.	.
O=C1C(Sc2ccccc2)=C[C@@]2(O)CC[C@@H](O)[C@]1(Sc1ccccc1)[C@H]2O	0	1	.	26*	.	33*	43*
COc1cc(/C=C/C(=O)c2ccc(C)c([N+](=O)[O-])c2)cc(OC)c1O	1	2	-2	65*	-2	79*	72*
CCC(=O)N1C[C@H](C)[C@@H](OC)CN(C)C(=O)c2ccc(NC(=O)Nc3ccc(Cl)cc3)cc2OC[C@@H]1C	0	.	.	.	.	.	.
O=C(c1ccc2c(c1)OCO2)N1CC2(C1)[C@H](c1ccccc1)[C@@H](CO)N2C(=O)C1CCC1	0	.	.	.	.	.	.
c1ccc(CNc2nc(NCC3CC3)nc3cc(-c4ccccc4)sc23)cc1	0	26	-5	13	-6	.	.
Cc1ccccc1OCCCN1C(=O)C(=O)c2cccc(C)c21	0	2	-2	27*	4	49*	48*
COc1cc(/C=C2/CC/C(=C/c3ccc(O)c(OC)c3)C2=O)ccc1O	0	17	2	24*	.	26*	32*
COc1ccc(C2NCCc3c2[nH]c2ccccc32)cc1COc1ccc(F)cc1 (stereo unspecified)	1	14	2	29*	3	16	18*
CO[C@H]1CN(C)C(=O)c2ccc(NC(=O)c3ccccc3F)cc2OC[C@@H](C)NC[C@@H]1C	0	.	.	.	.	.	.
COc1ccccc1C(c1c(O)nc(SC)[nH]c1=O)c1c(O)nc(SC)[nH]c1=O	0	-8	1	24*	-8	49*	42*
COC(=O)[C@@H]1[C@@H](CO)[C@@H]2Cn3c(cccc3=O)[C@@H]2N1CC1CCOCC1	0	.	.	.	.	.	.
Cc1ccccc1C(=O)NCC(=O)OC(C)C(=O)NCc1ccco1 (stereo unspecified)	0	-1	2	25*	0	5	2
COc1ccc(-c2c[n+](CC(=O)N3c4ccccc4Sc4ccccc43)c3n2CCC3)cc1	0	2	2	12	-11	.	.
Nc1nsc2ccccc12	.	-2	-3	45*	2	57*	64*
CCC(CC)C(=O)Nc1cccc(C(=O)NCc2ccco2)c1	.	3	4	25*	-12	25*	31*
Cn1c(=O)c(=O)n(C)c2cc([N+](=O)[O-])c([N+](=O)[O-])cc21	0	0	-5	100*	-4	2	4
O=c1[nH]c(C2CCN(S(=O)(=O)c3ccc(S(=O)(=O)NC4CC4)cc3)CC2)nc2c1nnn2Cc1ccc(F)cc1	0	14	-1	28*	-6	48*	3
Cc1cccc(NC(=O)c2cc(NC(=O)c3ccco3)ccc2N2CCCCC2)c1	.	1	-6	-1	-11	.	.
C=CCOc1cccc(C(=O)/C=C2/C(=O)Nc3ccccc32)c1	0	-12	2	65*	0	80*	90*
SMILES	XiGFP reactiv	NadD block	Rin1-Abl PPI inh	ABHD5-PLIN5 inh	Rpn11 inh	ABHD5-PLIN5 conf	HNF4 counter
CCCNC(=O)Nc1ccc2c(c1)C(=O)N(C)[C@@H]1CC[C@H](CC(=O)O)O[C@@H]1CO2	0	.	.	.	.	.	.
COc1ccc(NC(=O)CCc2nnc3ccc(NCc4ccco4)nn23)cc1	0	-3	-8	1	-4	.	.
CCCN(C)C[C@H]1OCCCC[C@H](C)Oc2ccc(NC(=O)c3ccncc3)cc2C(=O)N([C@H](C)CO)C[C@H]1C	-1	.	.	.	.	.	.
Cc1nnnn1/C(=C\c1ccccc1)C(=O)OCC(=O)Nc1ccc(Cl)cc1F	-1	-7	3	68*	-7	92*	85*
COc1cc(Br)c(/C=C/c2ccc3cccc(O)c3n2)cc1OC	1	26	0	2	-3	.	.
O=C(Cn1nc(CNc2ccc(Cl)cc2)[n+]2c1CCCCC2)c1ccc(Br)cc1	0	1	-1	30*	6	18	-2
C[C@@H]1Cc2c(O)c(O)cc(O)c2C(=O)O1	.	-2	16	-9	-20	.	.
COc1ccc(C(=O)/C=C/c2ccc(O)cc2)cc1	.	-2	-3	5	17	.	.
CCCNC(=O)N1[C@@H](CO)[C@H](c2ccccc2)C12CN(C(=O)c1cccnc1)C2	0	.	.	.	.	.	.
COc1ccccc1C#Cc1ccc2c(c1)[C@@H]1[C@@H](CCN1S(=O)(=O)c1ccc(F)cc1)[C@@H](CO)N2	0	.	.	.	.	.	.
O=C(C[C@@H]1CC[C@H]2[C@@H](COC[C@@H](O)CN2S(=O)(=O)c2ccc(Cl)cc2)O1)N[C@@H]1CCN(Cc2ccccc2)C1	0	.	.	.	.	.	.
C=CCOC(=O)/C=C/C(=O)NC(N)=O	0	-4	-2	35*	2	57*	55*
O=C(C[C@@H]1CC[C@H]2[C@@H](COC[C@H](O)CN2Cc2ccc(Oc3ccccc3)cc2)O1)Nc1nccs1	0	.	.	.	.	.	.
Cc1ccc(CN(C)C(=O)CCc2nc3sc4c(c3c(=O)[nH]2)CCCC4)o1	0	4	-5	32*	16	17	29*
COCC(=O)Nc1ccc2c(c1)C(=O)N(C)[C@@H]1CC[C@@H](CC(=O)NCc3cccc(F)c3)O[C@H]1CO2	0	.	.	.	.	.	.
CCc1ccc(-c2cc(C(=O)N/N=C/c3c[nH]c4ccccc34)[nH]n2)cc1	0	21	-3	3	4	.	.
CC(C)NC(=O)Nc1ccc2c(c1)C(=O)N([C@H](C)CO)C[C@H](C)[C@H](CN(C)Cc1ccc(C(=O)O)cc1)OCCCC[C@H](C)O2	0	.	.	.	.	.	.
CN1\C(=C/C=C/C=C/C=[N+](C)C)C(C)(C)c2ccccc21	0	14	-7	24*	.	49*	38*
